Measured values reported in ChEMBL document CHEMBL1921735, “Antibacterial optimization of 4-aminothiazolyl analogues of the natural product GE2270 A: identification of the cycloalkylcarboxylic acids” (J Med Chem, 2011).
Values after ≈ are worked out from the molar mass of the structure shown. Active and inactive are the calls of the source. Unless noted, the rule behind the calls is not given here.

Experiments:
Enterococcus faecalis [1] = experiment: Antibacterial activity against Enterococcus faecalis ATCC 29212 by CLSI M07-A8 method; type: functional
How it was run: (§1)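 Broth microdilution MIC run per CLSI M07-A8 (2009).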

Enterococcus faecium = experiment: Antibacterial activity against Enterococcus faecium 7130724 by CLSI M07-A8 method; type: functional; how it was run: as §1
Staphylococcus aureus [2] = experiment: Antibacterial activity against methicillin-resistant Staphylococcus aureus isolate A4.018 by CLSI M07-A8 method; type: functional
Streptococcus pyogenes = experiment: Antibacterial activity against Streptococcus pyogenes ATCC BAA-595 by CLSI M07-A8 method; type: functional; how it was run: as §1
Staphylococcus aureus [3] = experiment: Antibacterial activity against Staphylococcus aureus ATCC 49951 infected in CD1 mouse assessed as protection against bacterial infection administered 5 hrs post infection measured on day 5; type: functional
How it was run: (§2)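 Mouse lethal systemic infection: ip injection of 1 × 10^8 cfu/mouse (10−100× minimal lethal dose), E. faecalis in 50% sterile rat fecal extract, S. aureus in 0.9% NaCl. Therapy by tail-vein bolus at several doses, six mice per group. Started immediately for E. faecalis; at 1 and 5 h post-inoculation for S. aureus.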

Enterococcus faecalis [4] = experiment: Antibacterial activity against Enterococcus faecalis isolate NB04025 infected in CD1 mouse assessed as protection against bacterial infection administered immediately after infection measured on day 5; type: functional; conditions: isolate NB04025, 120 h; how it was run: as §2
[5] = Cmax in Sprague-Dawley rat at 1 mg/kg, iv bolus; type: ADME, organism-based; parameters: dose 1 mg/kg, route intravenous; conditions: in vivo
How it was run: (§3)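 Male Sprague−Dawley rats (220−270 g, ~6−10 weeks) with dual jugular vein cannulae, fasted overnight and for 8 h post-dose, given iv bolus (N = 2 or 3). Blood was collected into K2EDTA tubes and plasma was obtained. Plasma was protein-precipitated with acetonitrile containing glyburide internal standard, then analysed by LC−MS/MS (C18, 0.1% formic acid water/acetonitrile gradient).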

[6] = Cmax in Sprague-Dawley rat at 25 mg/kg, iv bolus; type: ADME, organism-based; parameters: dose 25 mg/kg, route intravenous; conditions: in vivo; how it was run: as §3
Rattus norvegicus [7] = experiment: Cmax in Sprague-Dawley rat at 75 mg/kg, iv bolus; type: ADME, organism-based; parameters: dose 75 mg/kg, route intravenous; conditions: in vivo; how it was run: as §3
[8] = AUC in Sprague-Dawley rat at 1 mg/kg, iv bolus; type: ADME, organism-based; parameters: dose 1 mg/kg, route intravenous; conditions: plasma; how it was run: as §3
[9] = AUC in Sprague-Dawley rat at 25 mg/kg, iv bolus; type: ADME, organism-based; parameters: dose 25 mg/kg, route intravenous; conditions: plasma; how it was run: as §3
[10] = AUC in Sprague-Dawley rat at 75 mg/kg, iv bolus; type: ADME, organism-based; parameters: dose 75 mg/kg, route intravenous; conditions: plasma; how it was run: as §3
[11] = Volume of distribution at steady state in Sprague-Dawley rat at 1 mg/kg, iv bolus; type: ADME, organism-based; parameters: dose 1 mg/kg, route intravenous; conditions: in vivo, read-out: Vdss; how it was run: as §3
[12] = Volume of distribution at steady state in Sprague-Dawley rat at 25 mg/kg, iv bolus; type: ADME, organism-based; parameters: dose 25 mg/kg, route intravenous; conditions: in vivo, read-out: Vdss; how it was run: as §3
[13] = Volume of distribution at steady state in Sprague-Dawley rat at 75 mg/kg, iv bolus; type: ADME, organism-based; parameters: dose 75 mg/kg, route intravenous; conditions: in vivo, read-out: Vdss; how it was run: as §3
[14] = Clearance in Sprague-Dawley rat at 1 mg/kg, iv bolus; type: ADME, organism-based; parameters: dose 1 mg/kg, route intravenous; conditions: in vivo; how it was run: as §3
[15] = Clearance in Sprague-Dawley rat at 25 mg/kg, iv bolus; type: ADME, organism-based; parameters: dose 25 mg/kg, route intravenous; conditions: in vivo; how it was run: as §3
[16] = Clearance in Sprague-Dawley rat at 75 mg/kg, iv bolus; type: ADME, organism-based; parameters: dose 75 mg/kg, route intravenous; conditions: in vivo; how it was run: as §3
[17] = Plasma protein binding in Sprague-Dawley rat; type: ADME, cell-free; conditions: read-out: PPB
How it was run: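 Rat plasma protein binding was determined in triplicate by rapid equilibrium dialysis. Samples were quantified by LC−MS/MS after acetonitrile precipitation with glyburide internal standard.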

[18] = Oral bioavailability in Sprague-Dawley rat; type: ADME, organism-based; conditions: in vivo
Staphylococcus aureus [19] = experiment: Antibacterial activity against Staphylococcus aureus ATCC 01001 infected in thigh of CD1 mouse assessed as prevention of colony formation at 80 to 320 mg/kg, ip administered 2 hrs post infection measured after 12 hrs; type: functional, organism-based
How it was run: (§4)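 Female CD1 mice (21−25 g), made neutropenic with cyclophosphamide ip at 150 mg/kg (day −4) and 100 mg/kg (day −1). Left thigh infected im with 0.05 mL S. aureus ATCC 01001 (7.5 × 10^5 cfu/thigh), grown 16 h at 36 °C in cation-supplemented Mueller Hinton. Treatment given 2 h post-infection, four mice per group. At 12 or 24 h thighs were excised, homogenized in 0.9% NaCl, serially diluted and plated on blood agar for cfu.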

Staphylococcus aureus [20] = experiment: Antibacterial activity against Staphylococcus aureus ATCC 01001 infected in thigh of CD1 mouse assessed as prevention of colony formation at 80 to 320 mg/kg, ip administered 2 hrs post infection measured after 24 hrs; type: functional, organism-based; how it was run: as §4
Staphylococcus aureus [21] = experiment: Bacteriostatic activity against Staphylococcus aureus ATCC 01001 infected in thigh of CD1 mouse assessed as prevention of colony formation at 40 mg/kg, ip administered 2 hrs post infection measured after 12 hrs; type: functional, organism-based; parameters: dose 40 mg/kg; how it was run: as §4
Staphylococcus aureus [22] = experiment: Bacteriostatic activity against Staphylococcus aureus ATCC 01001 infected in thigh of CD1 mouse assessed as prevention of colony formation at 80 mg/kg, ip administered 2 hrs post infection measured after 24 hrs; type: functional, organism-based; parameters: dose 80 mg/kg; how it was run: as §4
Rattus norvegicus [23] = experiment: Dose normalized AUC in Sprague-Dawley rat at 1 mg/kg, iv bolus; type: ADME, organism-based; parameters: dose 1 mg/kg, route intravenous; conditions: in vivo; how it was run: as §3
Rattus norvegicus [24] = experiment: Dose normalized AUC in Sprague-Dawley rat at 25 mg/kg, iv bolus; type: ADME, organism-based; parameters: dose 25 mg/kg, route intravenous; conditions: in vivo; how it was run: as §3
Rattus norvegicus [25] = experiment: Dose normalized AUC in Sprague-Dawley rat at 75 mg/kg, iv bolus; type: ADME, organism-based; parameters: dose 75 mg/kg, route intravenous; conditions: in vivo; how it was run: as §3
[26] = Chemical stability of the compound in 15% v/v NaOH, 5% PEG-300, 0.9% saline, 55% v/v water at pH 7.2 to 7.8; type: physicochemical; conditions: buffer
Streptococcus pneumoniae = experiment: Antibacterial activity against Streptococcus pneumoniae by CLSI M07-A8 method; type: functional, organism-based; how it was run: as §1
Staphylococcus aureus [27] = experiment: Antibacterial activity against Staphylococcus aureus ATCC 01001 infected in thigh of CD1 mouse assessed as prevention of colony formation at 32 mg/kg, ip administered 2 hrs post infection measured after 12 hrs; type: functional, organism-based; parameters: dose 32 mg/kg; how it was run: as §4
Staphylococcus aureus [28] = experiment: Antibacterial activity against Staphylococcus aureus ATCC 01001 infected in thigh of CD1 mouse assessed as prevention of colony formation at 32 mg/kg, ip administered 2 hrs post infection measured after 24 hrs; type: functional, organism-based; parameters: dose 32 mg/kg; how it was run: as §4
Staphylococcus aureus [29] = experiment: Bacteriostatic activity against Staphylococcus aureus ATCC 01001 infected in thigh of CD1 mouse assessed as prevention of colony formation at 80 mg/kg, po administered 2 hrs post infection measured after 12 hrs; type: functional, organism-based; parameters: dose 80 mg/kg; how it was run: as §4
Staphylococcus aureus [30] = experiment: Bacteriostatic activity against Staphylococcus aureus ATCC 01001 infected in thigh of CD1 mouse assessed as prevention of colony formation at 80 mg/kg, po administered 2 hrs post infection measured after 24 hrs; type: functional, organism-based; parameters: dose 80 mg/kg; how it was run: as §4

SMILES: CNC(=O)C[C@@H]1NC(=O)c2csc(n2)-c2ccc(-c3nc(NC(=O)[C@H]4CC[C@H](C(=O)O)CC4)cs3)nc2-c2csc(n2)-c2csc(n2)[C@H]([C@@H](O)c2ccccc2)NC(=O)CNC(=O)c2nc(sc2COC)[C@H](C(C)C)NC(=O)c2nc1sc2C
- MIC (Enterococcus faecalis [1]): 0.06 µg/mL (≈ 0.048 µM)
- MIC (Enterococcus faecium): 0.06 µg/mL (≈ 0.048 µM)
- MIC (Staphylococcus aureus [2]): 0.125 µg/mL (≈ 0.1 µM)
- MIC (Streptococcus pyogenes): 4 µg/mL (≈ 3.2 µM)
- ED50 (Staphylococcus aureus [3]): 5.2 mg/kg
- ED50 (Enterococcus faecalis [4]): 0.6 mg/kg
- Cmax [5]: 5 µM
- Cmax [6]: 320 µM
- Cmax (Rattus norvegicus [7]): > 1000 µM
- AUC [8]: 3 µM·h
- AUC [9]: 343 µM·h
- AUC [10]: 2860 µM·h
- Vd [11]: < 0.1 L/kg
- Vd [12]: < 0.1 L/kg
- Vd [13]: < 0.1 L/kg
- clearance [14]: 6.7 mL/min/kg
- clearance [15]: 1 mL/min/kg
- clearance [16]: 0.4 mL/min/kg
- fraction unbound [17]: < 0.01
- bioavailability [18]: < 0.1%
- Activity (Staphylococcus aureus [19]): Active
- Activity (Staphylococcus aureus [20]): Active
- Activity (Staphylococcus aureus [21]): Active
- Activity (Staphylococcus aureus [22]): Active
- AUC/dose (Rattus norvegicus [23]): 3 µM·h/mg/kg
- AUC/dose (Rattus norvegicus [24]): 13.7 µM·h/mg/kg
- AUC/dose (Rattus norvegicus [25]): 38.2 µM·h/mg/kg
- Stability [26]: > 1 weeks
- Activity (Streptococcus pneumoniae): Active

SMILES: CCCCCCCCCC(=O)N[C@@H](Cc1c[nH]c2ccccc12)C(=O)N[C@H](CC(N)=O)C(=O)N[C@@H](CC(=O)O)C(=O)N[C@@H]1C(=O)NCC(=O)N[C@@H](CCCN)C(=O)N[C@@H](CC(=O)O)C(=O)N[C@H](C)C(=O)N[C@@H](CC(=O)O)C(=O)NCC(=O)N[C@H](CO)C(=O)N[C@@H]([C@H](C)CC(=O)O)C(=O)N[C@@H](CC(=O)c2ccccc2N)C(=O)O[C@@H]1C
- Activity (Staphylococcus aureus [27]): Active
- Activity (Staphylococcus aureus [28]): Active

SMILES: CNC(=O)C[C@@H]1NC(=O)c2csc(n2)-c2ccc(-c3nc(NC(=O)O[C@H]4CC[C@H](C(=O)O)CC4)cs3)nc2-c2csc(n2)-c2csc(n2)[C@H]([C@@H](O)c2ccccc2)NC(=O)CNC(=O)c2nc(sc2COC)[C@H](C(C)C)NC(=O)c2nc1sc2C
- MIC (Enterococcus faecalis [1]): 0.06 µg/mL (≈ 0.0474 µM)
- MIC (Enterococcus faecium): 0.03 µg/mL (≈ 0.0237 µM)
- MIC (Staphylococcus aureus [2]): 0.125 µg/mL (≈ 0.0987 µM)
- MIC (Streptococcus pyogenes): 2 µg/mL (≈ 1.58 µM)
- ED50 (Staphylococcus aureus [3]): 4.3 mg/kg
- ED50 (Enterococcus faecalis [4]): 0.2 mg/kg
- Stability [26]: > 1 weeks
- Activity (Streptococcus pneumoniae): Active

SMILES: CC(=O)NC[C@H]1CN(c2ccc(N3CCOCC3)c(F)c2)C(=O)O1
- Activity (Staphylococcus aureus [29]): Active
- Activity (Staphylococcus aureus [30]): Active
